Laboratory results from BindingDB's records for doi:10.1021/acsmedchemlett.0c00544 (Peking University Health Science Center, 2021).

Key:
[1] = target: T1, Signal transducer and activator of transcription 3 (Homo sapiens, UniProt P40763); test: Inhibition of IL-6 induced STAT3 transcriptional activity in human HEK-Blue IL-6 cells assessed as secreted embryonic alkaline phosphatase reporter gene expression measured after 20 hrs by microplate reader
Outline: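 HEK-Blue IL-6 reporter cells were treated for 20 h. IL-6/JAK/STAT3 pathway activity was quantified from secreted SEAP using a detection reagent, with parallel MTT viability. Values are averages of three independent experiments.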

[2] = target: T1, Signal transducer and activator of transcription 3; test: Inhibition of IL-6 induced STAT3 transcriptional activity in human HEK-Blue IL-6 cells assessed as secreted embryonic alkaline phosphatase reporter gene expression by microplate reader
Outline: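 HEK-Blue IL-6 reporter cells were treated for 20 h, and STAT3 pathway activity was quantified from secreted SEAP using a detection reagent. […] Values are averages of three independent experiments.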

T1 sequence (P40763 whole entry): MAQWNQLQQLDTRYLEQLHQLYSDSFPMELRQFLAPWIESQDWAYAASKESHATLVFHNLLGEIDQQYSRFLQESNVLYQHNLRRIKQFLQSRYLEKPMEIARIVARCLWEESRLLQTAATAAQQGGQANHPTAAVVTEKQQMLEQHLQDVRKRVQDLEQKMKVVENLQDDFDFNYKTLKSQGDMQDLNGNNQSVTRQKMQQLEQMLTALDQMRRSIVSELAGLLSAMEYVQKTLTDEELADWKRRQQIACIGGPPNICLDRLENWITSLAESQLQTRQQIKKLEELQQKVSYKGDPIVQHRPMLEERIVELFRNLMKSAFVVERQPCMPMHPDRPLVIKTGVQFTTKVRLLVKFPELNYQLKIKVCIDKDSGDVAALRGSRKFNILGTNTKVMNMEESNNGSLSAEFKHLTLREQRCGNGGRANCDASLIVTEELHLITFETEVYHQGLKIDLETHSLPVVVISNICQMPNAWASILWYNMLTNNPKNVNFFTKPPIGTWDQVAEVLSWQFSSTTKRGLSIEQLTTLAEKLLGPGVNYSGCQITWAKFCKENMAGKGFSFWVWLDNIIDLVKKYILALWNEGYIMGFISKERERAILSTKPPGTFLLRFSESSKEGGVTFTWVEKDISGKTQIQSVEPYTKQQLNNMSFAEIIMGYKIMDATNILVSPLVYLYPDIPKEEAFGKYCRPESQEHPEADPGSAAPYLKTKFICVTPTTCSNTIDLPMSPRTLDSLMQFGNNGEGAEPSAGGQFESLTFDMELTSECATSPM

Row | SMILES | IC50 [1] [µM] | IC50 [2] [µM]
1 | CC(=O)Oc1ccccc1C(=O)Nc1ncc([N+](=O)[O-])s1 [Alinia] | 9.8 | 9.98
2 | C[C@H](NC(=O)/C(C#N)=C/c1cccc(Br)n1)c1ccccc1 [Wp 1066] | 2.5 | 1.79
